For eight compounds, Activity and EC50 results are on record in ChEMBL document CHEMBL4368893, “2,2-Dimethyl-3,4-dihydro-2H-1,4-benzoxazines as isosteres of 2,2-dimethylchromans acting as inhibitors of insulin release and vascular smooth muscle relaxants” (Medchemcomm, 2019).

Assay [1] is described as follows: Inhibition of glucose-induced insulin release in rat pancreatic islets assessed as residual insulin secretion at 1 uM incubated for 90 mins incubated in presence of 16.7 mM glucose by radioimmunology assay. The assay is classed as functional. The essentials: (§1)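 Islets isolated from adult fed Wistar rats by collagenase digestion, used fresh. Groups of 10 islets pre-incubated 30 min at 37 °C in bicarbonate salt medium with 2.8 mM glucose and 0.5% albumin, gassed O2/CO2 95:5. Then 90 min at 37 °C with 16.7 mM glucose plus compound. Insulin by RIA against rat insulin standard. Output is % of control secretion, mean ± SEM (n).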

The test system of assay [2] is Thoracic aorta. As to the kind of experiment: Myorelaxant activity in rat thoracic aortic rings assessed as relaxation of 30 mM KCl-induced contraction by force-displacement transducer based assay relative to KCl. The assay is classed as functional, tissue-based. The essentials:
(§2)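 Aortic rings from adult fed Wistar rats. Kept at 37 °C in oxygenated medium (95% O2/5% CO2) and equilibrated 60 min. Contraction raised with 30 or 80 mM KCl and recorded isometrically by force transducer. Drug added cumulatively, up to maximal relaxation or 200 µM. Response expressed as % of KCl contraction; EC50 from concentration–response curves, mean ± SEM (n).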

Assay [3] is described as follows: Inhibition of glucose-induced insulin release in rat pancreatic islets assessed as residual insulin secretion at 10 uM incubated for 90 mins incubated in presence of 16.7 mM glucose by radioimmunology assay. The assay is classed as functional. In a few lines:
as §1

In assay [4] the test system is Thoracic aorta. As to the kind of experiment: Myorelaxant activity in rat thoracic aortic rings assessed as relaxation of 30 mM KCl-induced contraction in presence of 10 uM K-ATP channel blocker glibenclamide by force-displacement transducer based assay relative to KCl. The assay is classed as functional, tissue-based. In a few lines:
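Wistar rat aortic rings in oxygenated medium at 37 °C, equilibrated 60 min, with 10 µM glibenclamide present throughout. Precontracted with 30 mM KCl; isometric tension recorded by transducer. Cumulative drug addition to maximal relaxation or 200 µM. Tension expressed as % of KCl response; EC50 (50% inhibition of plateau) from concentration–response curves.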

Assay [5] has as its system Thoracic aorta. As to the kind of experiment: Myorelaxant activity in rat thoracic aortic rings assessed as relaxation of 80 mM KCl-induced contraction by force-displacement transducer based assay relative to KCl. The assay is classed as functional, tissue-based. In a few lines: as §2

For the compound `CC1(C)CN(NC(=O)Nc2ccc(C#N)cc2)c2cc(Cl)ccc2O1`, the Activity came to 79% in assay [1] and 43.1% in assay [3]. In assay [2], the EC50 is 3.7 µM.
On to `CC1(C)CN(NC(=O)Nc2cccc(Cl)c2)c2cc(Cl)ccc2O1`, for which the Activity in assay [1] is on record as 92.5%; in assay [3], 46%. For the same compound, the EC50 in assay [2] was determined as 9.9 µM.
On to `CC1(C)CN(NC(=S)Nc2cccc(Cl)c2)c2cc(Cl)ccc2O1`, for which, in assay [2], the EC50 is greater than 30 µM. Moreover, the Activity in assay [3] is reported as 71.8%.
As for `CC1(C)CN(NC(=S)Nc2ccc(C#N)cc2)c2cc(Cl)ccc2O1`, the Activity in assay [1] is 73.3%; in assay [3], 10.8%. Further, in assay [2], the EC50 was greater than 30 µM.
Taken in the same sequence, the figures for `CC1(C)CN(NC(=S)Nc2cccc(C#N)c2)c2cc(Cl)ccc2O1` were 83.1%, 27% and greater than 30 µM.
As to `CC1(C)CN(NC(=S)Nc2ccc(Cl)cc2)c2cc(Cl)ccc2O1`, the EC50 in assay [2] was greater than 30 µM. Besides, the Activity in assay [3] turned out to be 81.4%.
As for `CC1(C)CN(NC(=O)Nc2ccc(Cl)cc2)c2cc(Cl)ccc2O1`, the Activity in assay [1] is on record as 89.5%; in assay [3] it was 56.2%. Besides, the concentration for a half-maximal effect (EC50) in assay [2] turned out to be 13.3 µM.
Consider `CC1(C)CN(NC(=O)Nc2cccc(C#N)c2)c2cc(Cl)ccc2O1`, for which the Activity in assay [1] came out at 79.5%; in assay [3] it was 35.7%. Further, the results for the EC50 in assay [2], in assay [4] and in assay [5] were 1.9 to 3.1 µM, 3.9 µM and 5 µM, respectively.

What is called EC50 is the concentration at which the effect is half-maximal.
